Measured values as given in PubChem BioAssay.
The source made the active and inactive calls.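 How the source made its calls: active means current rise at least 3 SD above the untreated control mean in each of two repeat wells; inactive means the rest.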

Each compound was assayed against Potassium voltage-gated channel subfamily KQT member 1 (Homo sapiens) (UniProt P51787) (assay: KCNQ1 channel current potentiators, confirmation, orthogonal assay for KCNQ1 potentiator project, IonWorks patch clamp, KCNQ1-CHO cells (AID 493184)). Details: automated patch clamp current, at 10 µM.
Procedure, shortened: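 Material: KCNQ1-expressing CHO cells; doses: 10 µM final, single point; probe or stimulus: voltage step from -90 mV holding to +40 mV, 2,000 ms; signal: automated voltage clamp, amphotericin B perforated patch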

Potassium voltage-gated channel subfamily KQT member 1 (Homo sapiens), sequence (P51787 whole entry, looked up): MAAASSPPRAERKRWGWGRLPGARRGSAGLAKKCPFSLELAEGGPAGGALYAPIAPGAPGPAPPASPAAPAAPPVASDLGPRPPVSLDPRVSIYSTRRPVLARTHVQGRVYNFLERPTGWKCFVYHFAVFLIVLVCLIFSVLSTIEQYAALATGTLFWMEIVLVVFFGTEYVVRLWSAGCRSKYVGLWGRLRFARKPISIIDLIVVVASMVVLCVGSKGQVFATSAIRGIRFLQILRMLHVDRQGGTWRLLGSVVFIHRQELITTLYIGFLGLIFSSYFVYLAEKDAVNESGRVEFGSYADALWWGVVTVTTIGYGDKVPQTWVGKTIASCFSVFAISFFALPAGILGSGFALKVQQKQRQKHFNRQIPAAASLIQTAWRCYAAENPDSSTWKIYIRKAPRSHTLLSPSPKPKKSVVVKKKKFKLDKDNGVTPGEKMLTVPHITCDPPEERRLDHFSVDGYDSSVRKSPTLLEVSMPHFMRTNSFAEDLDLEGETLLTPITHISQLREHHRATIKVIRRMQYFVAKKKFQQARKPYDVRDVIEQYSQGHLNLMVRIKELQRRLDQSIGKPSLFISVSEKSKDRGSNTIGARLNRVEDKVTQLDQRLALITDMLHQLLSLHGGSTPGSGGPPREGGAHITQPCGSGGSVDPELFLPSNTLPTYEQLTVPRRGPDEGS

outcome, inactive:
Cc1cc(NC(=O)CSc2nc(C3CC3)nc3sc(C)c(C)c23)no1, CC(=O)Nc1c2c(nn1-c1ccc(C)cc1)CS(=O)(=O)C2, CCCNC(=O)C(=O)N/N=C/c1cccs1, O=c1c(O)c(-c2ccc3c(c2)OCO3)oc2ccccc12, Cc1ccc(C(=O)CC(=O)c2cccc(F)c2)c(O)c1, CN1C(=O)C2(Oc3ccccc3C3CC(c4ccccc4)=NN32)c2ccccc21 (stereo not given), Cc1nnc(SCC(=O)N(Cc2ccccc2)C(C)C)n1-c1ccccc1, O=C(NC(=S)N1CCc2ccccc21)c1ccccc1Br, Cc1[nH]c(-c2ccccn2)nc(=S)c1Cl, O=C1NN(c2ccccc2)C(=O)/C1=C\c1cccc(OC(=O)c2cccs2)c1, CC(C)C1=NN(C(=O)c2ccccc2)C(O)(C(C)(C)C)C1 (stereo not given), Cc1ccc(-n2ncc3c(SCC(=O)NNC(=O)c4ccco4)ncnc32)cc1, COC(=O)[C@@H]1CCCN1C(=O)CCc1nnc(CCC2CCCCC2)o1, CCOc1ccc(C(=O)C(CCC(CN(C)C)C(=O)c2ccc(OCC)cc2)CN(C)C)cc1 (stereo not given), O=C(Nc1nccs1)c1ccc(-c2ccc(F)c(Cl)c2)o1, O=[N+]([O-])c1cc(CN2CCCC2)ccc1Sc1ccc(Cl)cc1, Nc1nc(COc2ccccc2C=O)nc(Nc2ccccc2)n1, O=c1c2ccccc2nc(-c2cccc(Cl)c2)n1O, COc1ccc(C(=O)NNC(=O)C(=O)NC2CCCCC2)cc1, O=C(NN=C1CCCCCC1)c1cc(-c2ccccc2)nc2ccccc12, Cc1ccc(C(=O)NCCC(=O)NCc2cc(=O)n(C)c(=O)n2C)cc1, CC(C)c1nc2n[nH]c(N)c2c2c1CSC(C)(C)C2, COCCN(C(=O)COC(=O)/C=C/c1cccs1)c1c(N)n(Cc2ccccc2)c(=O)[nH]c1=O, N#C/C(=C\c1ccc(-c2ccccc2Cl)o1)C(=O)Nc1nc2ccccc2s1, CSC(=S)N/N=C/c1ccc(N(C)C)cc1, Cc1ccc(C(=O)COC(=O)COc2ccccc2C)cc1, O=c1c2cc(Cl)ccc2nc(-c2ccccc2)n1O, OC(c1ccccc1)c1cccnc1 (stereo not given), CCCn1c(=S)[nH]c2sc3c(c2c1=O)CCCC3, Fc1ccccc1/C=N/NC(=S)Nc1ccc(Cl)cc1Cl, CCCCOC(=O)c1cc(C)nc2ccc(Br)cc12, COC(=O)C1SCC2C(=O)N(Cc3ccc(F)cc3)CC(=O)N21 (stereo not given), CCCOc1ccc(CN(CCC#N)C(=S)NC(=O)c2ccccc2)cc1, CCN(C(=O)COC(=O)c1ccccc1Nc1cccc(C)c1C)C1CCS(=O)(=O)C1 (stereo not given), COc1ccc(N2CCN(C(=O)COC(=O)/C=C/c3ccc(OC(F)F)cc3)CC2)cc1, Clc1ccc(C(c2ccccc2)N2CCNCC2)cc1 (stereo not given), CCOC(=O)CSc1nc2ccccc2c(=O)n1-c1ccc(C)cn1, Cc1cc(C)c(NC(=O)CN2C(=O)NC3(CCCc4ccccc43)C2=O)c(Cl)c1 (stereo not given), O=C(c1ccccc1[N+](=O)[O-])N1CCN(c2ccc(N3CCOCC3)nn2)CC1, COc1ccc(-c2csc(N(CCCN(C)C)C(=O)c3ccccc3Cl)n2)cc1
